Assays:
[1] = biological target: T1, Mitogen-activated protein kinase 14 (Homo sapiens, UniProt Q16539); test: In vitro inhibitory concentration against Mitogen-activated protein kinase p38 alpha
[2] = biological target: Mitogen-activated protein kinase 14 (Rattus norvegicus) (UniProt P70618); test: In vivo percent inhibition of LPS stimulated TNF alpha synthesis in rat at a concentration of 30 mg/kg; assay type: functional, organism-based; set-up: dose 30 mg/kg
How it was run: (§1)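 Female Wistar/Han rats, 8 per group, were dosed orally at −30 min with compound in CMC vehicle (0.9% NaCl, 0.5% Na-CMC, 0.4% polysorbate 80, 0.9% benzyl alcohol) or with vehicle alone. LPS 50 μg/kg was given ip at 0 h. At 1.5 h, blood was taken by cardiocentesis after CO₂ euthanasia, and serum TNFα was measured by ELISA against vehicle controls.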

[3] = T 1/2 at a dose of 10 mg/Kg administered intravenously in female hanover-wistar rat; assay type: ADME, organism-based; settings: in vivo, iv
How it was run: (§2)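 Female Wistar/Han rats weighing 180–220 g, 3 per dose regime, received a single 10 mg/kg IV bolus in 50% cyclodextran/water. Blood was drawn under CO₂:O₂ (60:40) via orbital sinus or cardiac puncture at 1, 3, 6, 8 and 24 h. Plasma was protein-precipitated with acetonitrile, diluted in 50 mM formate buffer and quantified by LC/MS.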

[4] = T 1/2 at a dose of 10 mg/Kg administered perorally in female hanover-wistar rat; assay type: ADME, organism-based; settings: in vivo, po
How it was run: (§3)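 Female Wistar/Han rats (180–220 g, n=3 per regime) received a single 10 mg/kg oral suspension in 0.9% NaCl, 0.5% Na-CMC, 0.4% polysorbate 80 and 0.9% benzyl alcohol. Blood was taken at 1, 3, 6, 8 and 24 h by orbital sinus or cardiac puncture. Plasma drug was measured by LC/MS after acetonitrile precipitation; the comparison arm was a 10 mg/kg IV bolus.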

[5] = T max at a dose of 10 mg/Kg administered intravenously in female hanover-wistar rat; assay type: ADME, organism-based; settings: in vivo, iv; how it was run: as §2
[6] = T max at a dose of 10 mg/Kg administered perorally in female hanover-wistar rat; assay type: ADME, organism-based; settings: in vivo, po; how it was run: as §3
[7] = AUC at a dose of 10 mg/Kg administered intravenously in female hanover-wistar rat; assay type: ADME, organism-based; settings: plasma, iv; how it was run: as §2
[8] = AUC at a dose of 10 mg/Kg administered perorally in female hanover-wistar rat; assay type: ADME, organism-based; settings: plasma, po; how it was run: as §3
[9] = Bioavailability at a dose of 10 mg/Kg administered perorally in female hanover-wistar rat; assay type: ADME, organism-based; settings: in vivo, po; how it was run: as §3
[10] = CL at a dose of 10 mg/Kg administered intravenously in female hanover-wistar rat; assay type: ADME, organism-based; settings: in vivo, iv; how it was run: as §2
[11] = C max at a dose of 10 mg/Kg administered intravenously in female hanover-wistar rat; assay type: ADME, organism-based; set-up: dose 10 mg/Kg, route intravenous; settings: in vivo, iv; how it was run: as §2
[12] = C max at a dose of 10 mg/Kg administered perorally in female hanover-wistar rat; assay type: ADME, organism-based; set-up: dose 10 mg/Kg, route oral; settings: in vivo, po; how it was run: as §3
[13] = Partition coefficient (logP); assay type: physicochemical; settings: octanol/water
[14] = organism: Homo sapiens; test: Caco-2 permeability was determined; activity value is 5.8*10e-5; assay type: ADME
[15] = biological target: Cyclin-dependent kinase 1 (Homo sapiens, UniProt P06493); test: Inhibition of Cyclin-dependent kinase 1
Cyclin-dependent kinase 1, sequence (P06493 whole entry): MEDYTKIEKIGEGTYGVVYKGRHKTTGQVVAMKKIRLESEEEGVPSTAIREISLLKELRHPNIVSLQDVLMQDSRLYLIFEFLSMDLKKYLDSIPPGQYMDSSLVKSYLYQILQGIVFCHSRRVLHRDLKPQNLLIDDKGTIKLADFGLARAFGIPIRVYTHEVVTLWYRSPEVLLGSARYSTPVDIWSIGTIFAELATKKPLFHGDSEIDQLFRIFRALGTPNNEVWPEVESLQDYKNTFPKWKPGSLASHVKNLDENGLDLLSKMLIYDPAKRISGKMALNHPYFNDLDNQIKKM

[16] = biological target: Cyclin-dependent kinase 2 (Homo sapiens, UniProt P24941); test: Inhibition of Cyclin-dependent kinase 2
[17] = biological target: Cyclin-dependent kinase 3 (Homo sapiens, UniProt Q00526); test: Inhibition of Cyclin-dependent kinase 3
Cyclin-dependent kinase 3, sequence (Q00526 whole entry): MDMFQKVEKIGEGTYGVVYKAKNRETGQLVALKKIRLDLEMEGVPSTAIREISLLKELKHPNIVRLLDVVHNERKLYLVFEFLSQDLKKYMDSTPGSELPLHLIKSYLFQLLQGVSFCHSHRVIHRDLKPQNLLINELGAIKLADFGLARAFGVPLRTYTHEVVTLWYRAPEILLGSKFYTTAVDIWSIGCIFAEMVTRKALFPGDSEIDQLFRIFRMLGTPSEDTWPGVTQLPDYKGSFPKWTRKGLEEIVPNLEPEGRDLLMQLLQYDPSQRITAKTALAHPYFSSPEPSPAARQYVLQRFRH

[18] = biological target: Cyclin-dependent kinase 4 (Homo sapiens, UniProt P11802); test: Inhibition of Cyclin-dependent kinase 4
Cyclin-dependent kinase 4, sequence (P11802 whole entry): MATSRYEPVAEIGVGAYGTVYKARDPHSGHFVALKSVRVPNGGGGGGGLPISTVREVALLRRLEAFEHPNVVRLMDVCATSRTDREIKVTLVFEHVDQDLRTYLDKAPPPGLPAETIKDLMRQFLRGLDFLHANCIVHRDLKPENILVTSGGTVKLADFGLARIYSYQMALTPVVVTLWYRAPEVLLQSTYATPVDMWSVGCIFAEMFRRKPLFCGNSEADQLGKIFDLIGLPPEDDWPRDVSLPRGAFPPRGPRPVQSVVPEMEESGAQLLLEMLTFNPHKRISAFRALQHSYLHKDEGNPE

[19] = biological target: Tyrosine-protein kinase Fyn (Homo sapiens, UniProt P06241); test: Inhibition of p55 Fyn kinase
Tyrosine-protein kinase Fyn, sequence (P06241 whole entry): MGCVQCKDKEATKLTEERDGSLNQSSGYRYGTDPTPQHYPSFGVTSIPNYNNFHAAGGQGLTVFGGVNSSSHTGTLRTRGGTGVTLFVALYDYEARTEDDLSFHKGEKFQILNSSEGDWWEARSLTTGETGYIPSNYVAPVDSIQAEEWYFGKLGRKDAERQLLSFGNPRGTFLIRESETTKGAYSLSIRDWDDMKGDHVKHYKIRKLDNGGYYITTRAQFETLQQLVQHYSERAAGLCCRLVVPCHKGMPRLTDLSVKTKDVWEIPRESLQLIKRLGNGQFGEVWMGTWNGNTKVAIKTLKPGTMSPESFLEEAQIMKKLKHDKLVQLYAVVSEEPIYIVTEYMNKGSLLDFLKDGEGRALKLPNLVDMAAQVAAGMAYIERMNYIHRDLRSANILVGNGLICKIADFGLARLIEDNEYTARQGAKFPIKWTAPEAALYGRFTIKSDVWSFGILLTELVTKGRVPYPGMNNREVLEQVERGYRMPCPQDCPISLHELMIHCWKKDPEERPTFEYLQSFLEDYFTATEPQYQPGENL

[20] = biological target: T2, Inhibitor of nuclear factor kappa-B kinase subunit beta (Homo sapiens, UniProt O14920); test: Inhibition of I-kappa-B-kinase beta
T2 sequence (O14920 whole entry): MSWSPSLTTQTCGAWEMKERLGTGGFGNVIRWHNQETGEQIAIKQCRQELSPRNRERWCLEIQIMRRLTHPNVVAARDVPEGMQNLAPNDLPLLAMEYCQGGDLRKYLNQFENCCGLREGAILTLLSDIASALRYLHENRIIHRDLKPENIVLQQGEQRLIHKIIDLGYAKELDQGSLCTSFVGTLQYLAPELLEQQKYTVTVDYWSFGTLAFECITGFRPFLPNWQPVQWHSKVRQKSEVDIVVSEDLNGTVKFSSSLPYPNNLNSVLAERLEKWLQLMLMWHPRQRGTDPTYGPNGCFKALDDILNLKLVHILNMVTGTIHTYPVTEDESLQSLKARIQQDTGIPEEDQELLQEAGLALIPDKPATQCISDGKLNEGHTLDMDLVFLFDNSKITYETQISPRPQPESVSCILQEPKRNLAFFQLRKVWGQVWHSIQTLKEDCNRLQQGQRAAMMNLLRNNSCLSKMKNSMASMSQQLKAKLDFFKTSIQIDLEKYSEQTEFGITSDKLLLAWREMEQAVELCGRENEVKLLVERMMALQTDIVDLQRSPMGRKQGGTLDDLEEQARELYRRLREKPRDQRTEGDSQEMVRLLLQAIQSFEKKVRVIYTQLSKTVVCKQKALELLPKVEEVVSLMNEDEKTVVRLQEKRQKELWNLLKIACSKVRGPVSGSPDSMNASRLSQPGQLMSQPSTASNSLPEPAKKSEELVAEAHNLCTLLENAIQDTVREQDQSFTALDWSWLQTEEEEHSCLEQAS

[21] = biological target: T3, Interleukin-1 receptor-associated kinase 4 (Homo sapiens, UniProt Q9NWZ3); test: Inhibition of Interleukin-1 receptor-associated kinase-4
T3 sequence (Q9NWZ3 whole entry): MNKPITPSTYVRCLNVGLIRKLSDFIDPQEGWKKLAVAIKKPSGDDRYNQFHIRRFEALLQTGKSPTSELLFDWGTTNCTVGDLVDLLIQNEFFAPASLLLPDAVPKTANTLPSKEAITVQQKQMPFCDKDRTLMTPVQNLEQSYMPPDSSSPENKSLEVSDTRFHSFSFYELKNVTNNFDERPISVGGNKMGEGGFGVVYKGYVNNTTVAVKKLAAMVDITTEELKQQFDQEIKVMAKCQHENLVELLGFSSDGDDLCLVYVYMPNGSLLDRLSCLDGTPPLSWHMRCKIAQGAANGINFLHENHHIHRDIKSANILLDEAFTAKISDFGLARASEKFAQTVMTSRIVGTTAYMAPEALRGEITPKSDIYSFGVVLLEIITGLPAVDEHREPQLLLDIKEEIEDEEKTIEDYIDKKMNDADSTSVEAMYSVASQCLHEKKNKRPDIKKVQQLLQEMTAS

[22] = biological target: T4, MAP kinase p38 (Homo sapiens, UniProt O15264+Q15759+Q16539+P53778); test: Inhibition of LPS-induced p38-related IL1-beta production in human white blood cells; assay type: functional, cell-based
How it was run: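 Heparinized whole blood from donors medication-free for at least 14 days. Compounds came from a 6 mM DMSO stock, six 3-fold serial dilutions in DMSO, then diluted 1/20 in RPMI and run in triplicate. Blood was preincubated with compound 30 min at 37 °C, then stimulated with E. coli 0127:B8 LPS at 0.5 μg/mL final overnight at 37 °C, 5% CO₂. Plasma IL-1β was measured by ELISA.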

[23] = biological target: MAP kinase-activated protein kinase 2 (Homo sapiens, UniProt P49137); test: Inhibition of MAP kinase-activated protein kinase 2
MAP kinase-activated protein kinase 2, sequence (P49137 whole entry): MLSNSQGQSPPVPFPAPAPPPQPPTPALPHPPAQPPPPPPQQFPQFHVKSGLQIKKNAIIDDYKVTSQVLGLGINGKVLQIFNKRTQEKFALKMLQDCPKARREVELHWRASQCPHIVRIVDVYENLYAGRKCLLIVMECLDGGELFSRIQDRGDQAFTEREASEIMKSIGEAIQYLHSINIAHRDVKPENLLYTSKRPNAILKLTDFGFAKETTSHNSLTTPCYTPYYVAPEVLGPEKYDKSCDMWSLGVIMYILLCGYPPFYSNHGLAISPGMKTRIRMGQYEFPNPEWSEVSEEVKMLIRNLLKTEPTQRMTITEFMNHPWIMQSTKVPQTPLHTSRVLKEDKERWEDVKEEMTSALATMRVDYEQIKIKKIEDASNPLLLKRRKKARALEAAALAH

[24] = biological target: T1, Mitogen-activated protein kinase 14; test: Inhibition of Mitogen-activated protein kinase p38 alpha
How it was run: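 Human recombinant active p38α (5 nM) in MOPS pH 7.4 buffer (40 mM MgCl₂, 1 mM DTT, β-glycerophosphate, EGTA, orthovanadate) was preincubated 10 min at room temperature with compound (0–10 μM, DMSO). Reaction was started with γ-[³³P]ATP (50 μM) and MBP (35 μM), run 30 min at 30 °C, then captured on phosphocellulose, acid-washed and counted. IC50 was fitted as fractional activity = 1/([I]/IC50 + 1).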

[25] = biological target: Mitogen-activated protein kinase; ERK1/ERK2 (Homo sapiens, UniProt P27361+P28482); test: Inhibition of Mitogen-activated protein kinase ERK; assay type: protein assay
[26] = biological target: cAMP-dependent protein kinase (PKA) (Homo sapiens, UniProt P22694+P17612+P22612); test: Inhibition of Protein kinase A (PKA); assay type: protein assay
[27] = biological target: Protein kinase C (PKC); test: Inhibition of Protein kinase C; assay type: protein assay
[28] = organism: Rattus norvegicus; test: Effective dose against LPS stimulated TNF alpha production in rats; assay type: functional; how it was run: as §1
[29] = biological target: T4, MAP kinase p38; test: In vitro inhibition of LPS induced p38-related TNFalpha release by THP-1 cells; assay type: functional, cell-based
How it was run: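 THP-1 cells at 2.5×10⁶ cells/mL in RPMI with 15% FBS and 0.02 mM 2-mercaptoethanol were preincubated 30 min at 37 °C with compound in DMSO-containing medium (DMSO stated as 5% final). LPS was then added at 0.5 μg/mL final for a further 2 h. Supernatant TNFα was read by trapping ELISA with two anti-TNFα antibodies.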

[30] = biological target: Vascular endothelial growth factor receptor 2 (Homo sapiens, UniProt P35968); test: Inhibition of Vascular endothelial growth factor receptor 2
Vascular endothelial growth factor receptor 2, sequence (P35968 whole entry): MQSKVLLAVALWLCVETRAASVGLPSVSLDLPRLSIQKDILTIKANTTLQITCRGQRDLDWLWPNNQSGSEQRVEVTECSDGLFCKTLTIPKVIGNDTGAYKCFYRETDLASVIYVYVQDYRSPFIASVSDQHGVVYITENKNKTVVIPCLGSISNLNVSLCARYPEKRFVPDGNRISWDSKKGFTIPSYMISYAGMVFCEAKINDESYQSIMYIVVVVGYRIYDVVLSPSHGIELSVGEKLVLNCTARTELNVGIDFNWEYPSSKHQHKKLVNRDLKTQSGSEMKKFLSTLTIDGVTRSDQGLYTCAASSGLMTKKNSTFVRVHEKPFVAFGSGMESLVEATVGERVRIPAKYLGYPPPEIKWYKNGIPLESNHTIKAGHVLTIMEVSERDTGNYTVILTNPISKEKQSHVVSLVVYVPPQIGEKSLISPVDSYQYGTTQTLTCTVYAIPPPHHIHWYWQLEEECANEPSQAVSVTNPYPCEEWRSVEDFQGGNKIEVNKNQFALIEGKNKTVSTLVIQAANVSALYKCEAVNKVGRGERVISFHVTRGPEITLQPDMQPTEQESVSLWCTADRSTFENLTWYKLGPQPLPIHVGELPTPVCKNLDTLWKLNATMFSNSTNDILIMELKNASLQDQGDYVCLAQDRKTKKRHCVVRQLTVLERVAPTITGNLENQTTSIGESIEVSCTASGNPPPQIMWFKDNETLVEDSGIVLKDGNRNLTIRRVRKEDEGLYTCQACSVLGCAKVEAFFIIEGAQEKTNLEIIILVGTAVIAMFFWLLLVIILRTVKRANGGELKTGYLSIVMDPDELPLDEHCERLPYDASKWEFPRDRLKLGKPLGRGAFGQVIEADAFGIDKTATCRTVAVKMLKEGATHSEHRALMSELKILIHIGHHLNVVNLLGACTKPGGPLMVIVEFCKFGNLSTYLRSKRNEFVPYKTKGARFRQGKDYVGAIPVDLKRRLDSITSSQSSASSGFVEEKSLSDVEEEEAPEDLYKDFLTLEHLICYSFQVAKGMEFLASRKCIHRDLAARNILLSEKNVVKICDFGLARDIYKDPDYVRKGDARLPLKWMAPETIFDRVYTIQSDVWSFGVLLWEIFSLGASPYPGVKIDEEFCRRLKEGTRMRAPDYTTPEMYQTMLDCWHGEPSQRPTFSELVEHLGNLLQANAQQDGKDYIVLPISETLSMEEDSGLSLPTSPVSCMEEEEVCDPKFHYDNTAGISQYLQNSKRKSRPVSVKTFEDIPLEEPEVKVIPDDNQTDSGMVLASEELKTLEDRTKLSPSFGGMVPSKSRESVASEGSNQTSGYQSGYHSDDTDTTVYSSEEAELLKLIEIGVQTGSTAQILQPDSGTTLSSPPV

[31] = biological target: Mitogen-activated protein kinase 8 (Homo sapiens, UniProt P45983); test: Inhibition of c-Jun N-terminal kinase 1
Mitogen-activated protein kinase 8, sequence (P45983 whole entry): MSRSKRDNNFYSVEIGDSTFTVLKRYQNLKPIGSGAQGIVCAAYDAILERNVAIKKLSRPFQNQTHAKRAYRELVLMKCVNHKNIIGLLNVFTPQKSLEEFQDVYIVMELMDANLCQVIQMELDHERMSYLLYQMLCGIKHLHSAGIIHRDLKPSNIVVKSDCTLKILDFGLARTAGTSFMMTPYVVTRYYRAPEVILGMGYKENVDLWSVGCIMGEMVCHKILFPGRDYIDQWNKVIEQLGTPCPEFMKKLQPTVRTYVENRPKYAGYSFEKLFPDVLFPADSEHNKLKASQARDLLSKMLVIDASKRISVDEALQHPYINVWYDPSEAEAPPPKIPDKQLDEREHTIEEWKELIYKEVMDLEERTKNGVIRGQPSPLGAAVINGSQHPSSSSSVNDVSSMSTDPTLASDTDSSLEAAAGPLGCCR

[32] = biological target: Interleukin-1 receptor-associated kinase 1 (Homo sapiens, UniProt P51617); test: Inhibition of interleukin-1 receptor-associated kinase 1
Interleukin-1 receptor-associated kinase 1, sequence (P51617 whole entry): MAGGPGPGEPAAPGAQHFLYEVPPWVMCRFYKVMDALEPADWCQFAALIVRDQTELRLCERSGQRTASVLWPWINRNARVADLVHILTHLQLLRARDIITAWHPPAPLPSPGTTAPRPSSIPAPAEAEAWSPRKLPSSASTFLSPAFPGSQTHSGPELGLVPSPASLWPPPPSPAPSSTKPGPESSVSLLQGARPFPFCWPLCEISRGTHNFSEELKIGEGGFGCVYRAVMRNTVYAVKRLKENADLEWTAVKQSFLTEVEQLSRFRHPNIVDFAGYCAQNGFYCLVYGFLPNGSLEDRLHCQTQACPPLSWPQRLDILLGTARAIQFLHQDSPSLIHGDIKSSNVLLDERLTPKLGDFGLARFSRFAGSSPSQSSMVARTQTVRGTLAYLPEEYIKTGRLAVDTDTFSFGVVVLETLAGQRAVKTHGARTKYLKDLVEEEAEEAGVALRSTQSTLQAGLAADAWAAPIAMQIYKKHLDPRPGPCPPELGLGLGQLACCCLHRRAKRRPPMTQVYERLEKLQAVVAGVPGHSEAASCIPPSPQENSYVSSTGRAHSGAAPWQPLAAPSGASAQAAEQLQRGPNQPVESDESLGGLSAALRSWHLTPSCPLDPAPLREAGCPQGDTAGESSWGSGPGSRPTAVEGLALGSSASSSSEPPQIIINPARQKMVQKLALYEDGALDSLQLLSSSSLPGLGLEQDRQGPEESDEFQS

T1 sequence (Q16539 whole entry): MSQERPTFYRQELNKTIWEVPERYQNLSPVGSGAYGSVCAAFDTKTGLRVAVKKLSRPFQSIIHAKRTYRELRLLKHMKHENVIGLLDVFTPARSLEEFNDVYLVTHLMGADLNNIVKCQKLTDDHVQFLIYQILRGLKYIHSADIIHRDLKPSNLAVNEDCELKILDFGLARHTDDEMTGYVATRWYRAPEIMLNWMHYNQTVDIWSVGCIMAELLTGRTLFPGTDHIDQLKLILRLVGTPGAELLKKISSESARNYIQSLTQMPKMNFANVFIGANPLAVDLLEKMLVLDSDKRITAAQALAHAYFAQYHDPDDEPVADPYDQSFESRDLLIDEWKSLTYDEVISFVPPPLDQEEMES
Mitogen-activated protein kinase 14 (Rattus norvegicus), sequence (P70618 whole entry): as the sequence (Q16539 whole entry) above, with I17V, L48H, T263A, D321E, L332F counted along it

## Fc1ccc(-c2c(-c3ccncc3)[nH]c3ccccc23)cc1
[1]
  IC50: 1.8 µM

## O=C(O)Cn1c(-c2ccncc2)c(-c2ccc(F)cc2)c2ncccc21
[1]
  IC50: 23.6 µM
[2]
  inhibition: 50%

## OCCn1c(-c2ccncc2)c(-c2ccc(F)cc2)c2ncccc21
[1]
  IC50: 0.172 µM

## Cn1c(-c2ccncc2)c(-c2ccc(F)cc2)c2ncccc21
[1]
  IC50: 0.098 µM
[2]
  inhibition: 53%

## Fc1ccc(-c2c(-c3ccncc3)[nH]c3nccnc23)cc1
[1]
  IC50: 0.053 µM
[2]
  inhibition: 98%

## Fc1ccc(-c2c(-c3ccncc3)oc3cccnc23)cc1
[2]
  inhibition: 44%

## C[C@H](O)CNc1cc(-c2[nH]c3cccnc3c2-c2ccc(F)cc2)ccn1
[3]
  half-life: 1.1 h
[4]
  half-life: 1.5 h
[5]
  Tmax: < 1 h
[6]
  Tmax: 1 h
[7]
  AUC: 23.4 µM·h
[8]
  AUC: 20 µM·h
[9]
  bioavailability: 85.6%
[10]
  clearance: 20 mL/min/kg
[11]
  Cmax: 10.3 µM
[12]
  Cmax: 6.9 µM
[13]
  logP: 3.5
[14]
  Cell permeation: Permeable
[15]
  IC50: > 25 µM
[16]
  IC50: > 25 µM
[17]
  IC50: > 25 µM
[18]
  IC50: > 25 µM
[19]
  IC50: > 10 µM
[20]
  IC50: > 30 µM
[21]
  IC50: > 30 µM
[22]
  IC50: 0.21 µM
[23]
  IC50: > 30 µM
[1]
  IC50: 0.001 µM
[24]
  IC50: 0.00129 µM
[25]
  IC50: > 10 µM
[26]
  IC50: > 10 µM
[27]
  IC50: > 10 µM
[28]
  ED50: 2 mg/kg
[2]
  inhibition: 88%
[29]
  IC50: 0.0017 µM
[30]
  IC50: > 10 µM
[31]
  IC50: > 10 µM
[32]
  IC50: > 30 µM

## Fc1ccc(-c2c(-c3ccncc3)n(CCN3CCCCC3)c3cccnc23)cc1
[1]
  IC50: 1.97 µM
[2]
  inhibition: 75%

## CCn1c(-c2ccncc2)c(-c2ccc(F)cc2)c2ncccc21
[1]
  IC50: 0.024 µM
[2]
  inhibition: 41%

## Fc1ccc(-c2c(-c3ccncc3)[nH]c3cccnc23)cc1
[1]
  IC50: 0.0065 µM
[2]
  inhibition: 46%

— ChEMBL document CHEMBL1145138, “Design and synthesis of 4-azaindoles as inhibitors of p38 MAP kinase” (J Med Chem, 2003)
